This note sets out measurements from publication PMC11628833 (Acta Pharmaceutica Sinica. B, 2024).

Common to all, as to format: cell-based
Assay [1] has as its target TLR4 (Homo sapiens, UniProt O00206). As to the kind of experiment: Specificity test in HEK-Blue TLR-overexpressing cells, TLR4. The following applies: 5 μM S-1, HEK-Blue TLR cells, TLR-specific agonist.
Assay [2] addresses T1, human TLR7 (Homo sapiens, UniProt Q9NYK1).
T1 sequence (Q9NYK1 27-1049): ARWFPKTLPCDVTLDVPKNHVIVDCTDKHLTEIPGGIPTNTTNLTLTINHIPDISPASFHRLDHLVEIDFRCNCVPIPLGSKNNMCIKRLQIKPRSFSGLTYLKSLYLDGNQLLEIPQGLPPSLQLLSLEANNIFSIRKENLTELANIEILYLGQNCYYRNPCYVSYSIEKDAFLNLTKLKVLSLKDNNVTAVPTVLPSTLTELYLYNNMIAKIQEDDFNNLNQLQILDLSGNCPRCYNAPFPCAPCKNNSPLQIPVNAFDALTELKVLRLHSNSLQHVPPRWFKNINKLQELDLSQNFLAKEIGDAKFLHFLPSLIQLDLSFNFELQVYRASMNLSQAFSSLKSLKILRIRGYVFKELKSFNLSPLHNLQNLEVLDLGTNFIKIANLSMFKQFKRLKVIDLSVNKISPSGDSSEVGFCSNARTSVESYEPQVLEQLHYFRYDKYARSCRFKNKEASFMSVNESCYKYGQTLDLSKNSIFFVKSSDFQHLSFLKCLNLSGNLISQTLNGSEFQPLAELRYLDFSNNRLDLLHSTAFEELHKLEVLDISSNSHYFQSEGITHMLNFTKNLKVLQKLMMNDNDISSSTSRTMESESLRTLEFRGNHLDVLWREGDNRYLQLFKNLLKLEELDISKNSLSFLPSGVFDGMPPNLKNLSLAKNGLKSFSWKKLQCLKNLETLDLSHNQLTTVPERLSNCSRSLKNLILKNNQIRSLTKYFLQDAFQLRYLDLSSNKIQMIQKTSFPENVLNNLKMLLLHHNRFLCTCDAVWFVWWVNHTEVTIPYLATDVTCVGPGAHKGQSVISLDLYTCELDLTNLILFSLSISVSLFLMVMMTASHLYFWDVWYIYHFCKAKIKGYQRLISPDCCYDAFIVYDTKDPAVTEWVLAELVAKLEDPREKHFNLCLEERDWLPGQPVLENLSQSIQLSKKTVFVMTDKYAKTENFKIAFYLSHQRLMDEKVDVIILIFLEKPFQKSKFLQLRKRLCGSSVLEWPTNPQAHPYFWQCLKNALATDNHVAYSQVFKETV
Kind of assay: SEAP reporter assay in HEK-Blue hTLR7 cells. A digest of the protocol: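 HEK-Blue hTLR7 cells (stable human TLR7 with SEAP reporter) were plated at 5 × 10^5 cells/mL in DMEM with 10% heat-inactivated FBS. They were treated with R848 and varying test compound concentrations at 37 °C for 20–24 h. Medium was mixed with QUANTI-Blue, incubated at 37 °C for about 30 min, and read at 620 nm. R848-only = 100% activation; untreated = 0%.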
(Reporter assays use an easily measured gene product as a stand-in for the process of interest.)

The target of assay [3] is T2, hTLR8 (Homo sapiens, UniProt Q9NR97).
T2 sequence (Q9NR97 27-1041): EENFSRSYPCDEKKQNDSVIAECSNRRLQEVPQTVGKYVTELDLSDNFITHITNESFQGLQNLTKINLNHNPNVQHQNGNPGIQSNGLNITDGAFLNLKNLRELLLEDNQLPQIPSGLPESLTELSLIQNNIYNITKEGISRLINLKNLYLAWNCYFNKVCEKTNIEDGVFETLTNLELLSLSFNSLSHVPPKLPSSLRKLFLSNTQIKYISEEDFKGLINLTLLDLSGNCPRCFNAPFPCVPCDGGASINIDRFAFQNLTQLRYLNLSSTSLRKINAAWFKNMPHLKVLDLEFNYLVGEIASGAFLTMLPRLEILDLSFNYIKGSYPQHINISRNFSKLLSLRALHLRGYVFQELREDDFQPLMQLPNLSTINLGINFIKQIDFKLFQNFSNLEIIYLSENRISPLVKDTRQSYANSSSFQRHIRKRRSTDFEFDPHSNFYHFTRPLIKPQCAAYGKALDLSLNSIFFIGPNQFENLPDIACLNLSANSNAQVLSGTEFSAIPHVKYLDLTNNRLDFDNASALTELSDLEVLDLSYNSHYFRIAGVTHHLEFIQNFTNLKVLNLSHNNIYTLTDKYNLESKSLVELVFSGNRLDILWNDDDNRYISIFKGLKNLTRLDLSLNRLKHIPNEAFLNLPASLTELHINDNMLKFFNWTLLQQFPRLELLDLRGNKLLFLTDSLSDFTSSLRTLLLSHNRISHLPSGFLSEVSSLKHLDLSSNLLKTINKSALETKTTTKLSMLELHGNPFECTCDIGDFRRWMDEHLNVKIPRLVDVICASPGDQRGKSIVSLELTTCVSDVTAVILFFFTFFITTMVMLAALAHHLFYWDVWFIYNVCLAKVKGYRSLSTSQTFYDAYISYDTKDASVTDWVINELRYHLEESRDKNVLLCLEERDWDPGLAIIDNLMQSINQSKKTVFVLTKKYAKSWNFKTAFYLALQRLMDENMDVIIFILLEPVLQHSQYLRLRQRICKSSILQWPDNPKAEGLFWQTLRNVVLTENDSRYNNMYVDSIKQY
Kind of assay: SEAP reporter assay in HEK-Blue hTLR8 cells.

TLR4, sequence (O00206 24-839): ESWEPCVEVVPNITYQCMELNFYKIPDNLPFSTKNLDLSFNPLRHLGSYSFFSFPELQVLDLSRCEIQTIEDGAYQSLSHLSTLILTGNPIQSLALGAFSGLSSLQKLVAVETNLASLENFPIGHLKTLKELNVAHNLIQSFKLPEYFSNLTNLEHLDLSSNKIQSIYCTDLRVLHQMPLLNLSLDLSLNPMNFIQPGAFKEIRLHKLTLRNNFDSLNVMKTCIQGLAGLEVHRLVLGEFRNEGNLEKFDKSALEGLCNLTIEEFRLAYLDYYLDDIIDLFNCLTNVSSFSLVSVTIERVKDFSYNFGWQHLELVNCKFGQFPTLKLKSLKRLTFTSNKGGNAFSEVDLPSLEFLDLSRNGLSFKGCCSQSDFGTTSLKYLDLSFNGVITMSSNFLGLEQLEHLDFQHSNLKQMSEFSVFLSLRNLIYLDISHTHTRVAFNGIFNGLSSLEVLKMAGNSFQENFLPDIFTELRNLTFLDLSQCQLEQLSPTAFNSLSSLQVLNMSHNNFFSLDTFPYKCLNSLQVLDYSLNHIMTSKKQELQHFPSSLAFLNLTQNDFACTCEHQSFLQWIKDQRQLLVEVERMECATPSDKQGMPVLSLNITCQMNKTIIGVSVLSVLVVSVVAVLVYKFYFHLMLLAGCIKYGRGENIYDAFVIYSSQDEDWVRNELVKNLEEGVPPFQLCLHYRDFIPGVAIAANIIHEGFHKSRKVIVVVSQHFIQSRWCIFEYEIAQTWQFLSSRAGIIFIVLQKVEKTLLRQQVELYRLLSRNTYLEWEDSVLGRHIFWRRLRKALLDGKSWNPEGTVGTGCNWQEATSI
TLR4, sequence (Q9Y6Y9 17-160 partner limits assumed): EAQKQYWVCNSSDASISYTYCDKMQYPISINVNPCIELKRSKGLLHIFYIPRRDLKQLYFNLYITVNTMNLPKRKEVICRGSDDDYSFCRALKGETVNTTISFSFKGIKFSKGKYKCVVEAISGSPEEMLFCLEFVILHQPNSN

A word on the IC50: it is the concentration that gives 50% inhibition. Read a high IC50 as lower potency. Take `O=C(c1ccc(Cl)cc1)N1CCN(c2ccc([N+](=O)[O-])c3ncccc23)CC1` [Compound S1]: the “inhibition of TLR4” value in assay [1] was “no obvious inhibition”. The half-inhibitory concentration (IC50) in assay [2] was 790 ± 270 nM; in assay [3] it was 130 ± 30 nM.
